Experimental data pooled from the literature.
Compare with care: the assays were run in different laboratories.
Target: Proto-oncogene tyrosine-protein kinase Src (SRC, Homo sapiens, UniProt P12931)

SMILES	test	setting	remaining binding
CCOC(=O)c1cc2cc(-c3cc(C(=O)NCc4ccc(C(=O)O)cc4)nn3C)ccc2[nH]1	cell-free assay, competition with immobilised ligand	0.1 µM	93%
C[C@@H]1CCN(c2nccc(-c3cnn4ncccc34)n2)C1	binding	1 µM	92%
Cc1c[nH]c2nccc(Oc3c(F)cc(Nc4cc(Cl)nc(N)n4)cc3F)c12	cell-free assay, competition with immobilised ligand	0.1 µM	100%
COc1cnc(Nc2cccc(S(N)(=O)=O)c2)nc1N1CCN(c2ccccc2)C(=O)C1	binding, competition with immobilised ligand	1 µM	100%
F[C@@H]1CCN(c2nccc(-c3cnn4ncccc34)n2)C1	binding	1 µM	100%
Cc1cnc(Nc2ccc(C(=O)N3CCC(N4CCCC4)CC3)cc2)nc1-c1cc2ccccc2s1	binding, competition with immobilised ligand	1 µM	16%
CCC(=N\O)/C(C)=C/c1ccc(F)cc1	cell-free assay, competition with immobilised ligand	1 µM	91%
O=C(NCC1CCOCC1)c1n[nH]cc1NC(=O)c1c(F)cccc1F	binding, competition with immobilised ligand	1 µM	86%
CCN1CCN(Cc2ccc(C(=O)Nc3ccc(C)c(Oc4ccc5c(c4)CC(=O)N5)c3)cc2C(F)(F)F)CC1	binding, competition with immobilised ligand	1 µM	78%
COC(=O)Nc1nc2ccc(C(=O)c3ccccc3)cc2[nH]1	cell-free assay, competition with immobilised ligand	10 µM	34%
N[C@@H]1CCN(c2nccc(-c3cnn4ncccc34)n2)C1	binding	1 µM	100%
CNC(=O)Nc1ccc2c(c1)[C@@]1(CC2)OC(=O)N(CC(=O)N(Cc2ccc(F)cc2)[C@@H](C)C(F)(F)F)C1=O	cell-free assay, competition with immobilised ligand	1 µM	90%
COc1ncc2cc3ccccc3nc2c1C#N	cell-free assay, competition with immobilised ligand	5 µM	88%
O=C(c1ccc(Nc2nccc(-c3cc4ccccc4s3)n2)cc1)N1CCC(N2CCCC2)CC1	binding, competition with immobilised ligand	1 µM	63%
O=C(Nc1cccnn1)N1CC(C/C=C/c2cncc(Oc3ccc(C(F)(F)F)cn3)n2)C1	cell-free assay, competition with immobilised ligand	1 µM	100%
Cc1cnn2ncc(-c3ccnc(N(C)C)n3)c2c1	binding	1 µM	100%
COc1ccc2c(O[C@@H]3C[C@H]4C(=O)N[C@]5(C(=O)O)CC5/C=C\CCCCC[C@H](NC(=O)OC5CCCC5)C(=O)N4C3)cc(-c3csc(NC(=O)C(C)C)n3)nc2c1C (stereo partly shown)	cell-free assay, competition with immobilised ligand	1 µM	100%
CC1CCCN1c1nccc(-c2cnn3ncccc23)n1 (stereo not shown)	binding	1 µM	100%
N#Cc1ccccc1CSc1nnc2c(n1)[nH]c1ccccc12	binding, competition with immobilised ligand	10 µM	100%
Cc1cc(-n2nc(Cc3cc(F)cc(C(F)(F)F)c3)nc2C)ccc1C(N)=O	cell-free assay, competition with immobilised ligand	1 µM	95%
CN(C)c1nccc(-c2cnc3ncccn23)n1	binding	1 µM	89%
O=c1nc(-c2ccccn2)sc2ccccc12	cell-free assay, competition with immobilised ligand	1 µM	92%
O=C(NCCCN1CCOCC1)c1ccc(Nc2nccc(-c3cc4ccccc4s3)n2)cc1	binding, competition with immobilised ligand	1 µM	100%
CN(CCCC(F)(F)F)c1nccc(-c2cnn3ncccc23)n1	binding	1 µM	100%
C=CC(=O)N1CCC(C(=O)NCC(=O)N2CCN(c3nc(-c4cnc(N)nc4C(F)F)nc(N4CCOCC4)n3)CC2)CC1	binding, competition with immobilised ligand	1 µM	91%
